We go through 10 compounds from ChEMBL document CHEMBL1148153, “New 3-O-acyl betulinic acids from Strychnos vanprukii Craib” (J Nat Prod, 2004).

Series [1] is described as follows: Cytotoxicity against human HOG.R5 cells at 40 ug/ml after 4 days. The class given is cell-based. The following applies: 96 h. The procedure, abridged: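 HOG.R5 cultures run in parallel with the infection assay, given identical test-agent concentrations with virus omitted. After 4 days, viability monitored by microscopic and fluorometric measurement and CC50 derived.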

In series [2] the test system is Human immunodeficiency virus 1. Briefly: Antiviral activity against HIV1 3B infected in human CEM-SS cells assessed as inhibition of virus-induced cytopathic effect after 6 days by MTS assay. The settings on record: for EC50: Human immunodeficiency virus 1, 3B, 144 h, read-out: ED50 (the source's name). The class given is functional. The procedure, abridged:
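CEM-SS cells split 1:2 the day before, then washed and resuspended at (2-3) × 10^4 cells/mL in RPMI 1640 with 10% heat-inactivated FBS, 4 mM L-glutamine, penicillin/streptomycin. Compounds diluted in complete medium. HIV-1 IIIB added at ~2 ng p24/mL (MOI ~0.4). Incubated 6 days at 37 °C, 5% CO2. MTS/PES added (final 317 µg/mL and 50 µM) for 4 h. Read at 490/650 nm as % CPE reduction; five-concentration dose-response.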
(In general: Protection from cytopathic effect is a common read-out in antiviral testing.)

Series [3] relates to Human immunodeficiency virus 1. Briefly: Antiviral activity against HIV1 3B infected in human HOG.R5 cells after 4 days. It is filed as functional, organism-based. The settings on record: Human immunodeficiency virus 1, 3B, HOG.R5, 96 h. The procedure, abridged: (§1)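 GFP reporter HOG.R5 cells in microtiter wells infected with HIV-1 IIIB (2.5 ng/mL p24) with test agent present. Fluorescence read after 4 days. Selectivity index taken as CC50 in uninfected parallel HOG.R5 cultures divided by antiviral IC50.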

The test system of series [4] is CEM-SS. Kind of series: Cytotoxicity against human CEM-SS cells at 40 ug/ml after 6 days by MTS assay. The class given is cell-based. The following applies: 144 h. The procedure, abridged:
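Run alongside the CPE assay as uninfected toxicity controls. CEM-SS cells at (2-3) × 10^4 cells/mL in RPMI 1640 with 10% heat-inactivated FBS and 4 mM L-glutamine, plus compound without virus. After 6 days at 37 °C, MTS/PES added (final 317 µg/mL and 50 µM) for 4 h. Absorbance at 490/650 nm gives % viability and CC50.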

Series [5] can be described thus: Cytotoxicity against human HOG.R5 cells after 4 days. The class given is cell-based. Summed up:
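GFP-based HOG.R5 reporter cells in microtiter wells treated with compounds without virus, in parallel with HIV-1 IIIB-infected (2.5 ng/mL p24) cultures. After 4 days, viability judged by combined microscopic and fluorometric measurement. CC50 = concentration mediating 50% cytotoxicity.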

The nature of series [6]: Selectivity index, ratio of CC50 for human HOG.R5 cells to IC50 for HIV1 3B. It is filed as functional. Summed up:
as §1

The nature of series [7]: Cytotoxicity against human CEM-SS cells after 6 days by MTS assay. It is filed as cell-based. Summed up: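 CEM-SS cells split 1:2 the day before, then washed and resuspended at (2-3) × 10^4 cells/mL in RPMI 1640 with 10% heat-inactivated FBS, 4 mM L-glutamine, penicillin/streptomycin. Compounds diluted in complete medium, virus omitted (toxicity controls). 6 days at 37 °C, 5% CO2; MTS/PES added (final 317 µg/mL and 50 µM), 4 h further, A490/650. CC50 = 50% cytotoxic concentration.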
For orientation: Tetrazolium dyes change colour on reduction, which living cells bring about.

Series [8] deals with Human immunodeficiency virus 1. Briefly: Antiviral activity against HIV1 3B infected in human CEM-SS cells assessed as inhibition of virus-induced cytopathic effect at 2.7 uM after 6 days by MTS assay. The class given is functional. The following applies: Human immunodeficiency virus 1, 3B, 144 h. Summed up:
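CEM-SS cells split 1:2 the day before, then washed and resuspended at (2-3) × 10^4 cells/mL in RPMI 1640 with 10% heat-inactivated FBS, glutamine and antibiotics. Infected with HIV-1 IIIB (~2 ng p24/mL, MOI ~0.4) alongside test agent. Incubated 6 days at 37 °C, 5% CO2. MTS/PES added (final 317 µg/mL and 50 µM) for 4 h. Absorbance read at 490/650 nm and reported as % CPE reduction.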

Series [9] has as its system HUVEC. Kind of series: Cytotoxicity against HUVEC cells. The class given is functional. The following applies: Homo sapiens, read-out: ED50 (the source's name).
In series [10] the test system is Lu1. Kind of series: Cytotoxicity against human Lu1 cells. It is filed as functional. The following applies: read-out: ED50 (the source's name).
For series [11], the system named is KB. Kind of series: Cytotoxicity against human KB cells. It is filed as functional. The settings on record: read-out: ED50 (the source's name).
The subject of series [12] is LNCaP. Briefly: Cytotoxicity against human LNCAP cells. It is filed as functional. The following applies: read-out: ED50 (the source's name).
The test system of series [13] is Col2. Kind of series: Cytotoxicity against human Col2 cells. The class given is functional. The settings on record: read-out: ED50 (the source's name).
Series [14] concerns SK-MEL-2. Briefly: Cytotoxicity against human SK-MEL-2 cells. The class given is functional. The following applies: read-out: ED50 (the source's name).
Series [15] in a line: Selectivity index, ratio of CC50 for human CEM-SS cells to IC50 for HIV1 3B. The class given is functional. Summed up:
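CEM-SS cells at (2-3) × 10^4 cells/mL in RPMI 1640/10% FBS infected with HIV-1 IIIB (~2 ng p24/mL, MOI ~0.4) in presence of compounds. After 6 days at 37 °C, viability by MTS/PES reduction (4 h, A490/650). ED50 is 50% cytoprotection against viral CPE. SI = CC50 in uninfected parallel cells / ED50.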

By IC50 is commonly meant the concentration that inhibits the measured activity by half. Low values mean greater potency, high ones weaker potency. Usually CC50 stands for the concentration that lowers cell viability or growth by half. Low readings indicate greater toxicity to the cells, high ones lower toxicity to the cells. Usually inhibition stands for the relative decrease from the control value, in per cent.

Some results are limits rather than exact numbers.

For `CC(C)Nc1cccnc1N1CCN(C(=O)c2cc3cc(NS(C)(=O)=O)ccc3[nH]2)CC1.CS(=O)(=O)O` [DELAVIRDINE MESYLATE], the Activity result in series [1] and in series [4] was “Non-toxic” throughout. Moreover, the EC50 in series [2] is 0.06 µM. This compound had an IC50 in series [3] of 0.02 µM.

Turning to `Cc1c(O)cccc1C(=O)N[C@@H](CSc1ccccc1)[C@H](O)CN1C[C@H]2CCCC[C@H]2C[C@H]1C(=O)NC(C)(C)C`, the Activity entry in series [1] and in [4] was “Non-toxic” each time. In series [2], the EC50 turned out to be 0.03 µM. In series [3], the IC50 worked out at 0.09 µM.

`C[C@H]1[C@H](C)CC[C@]2(C(=O)O)CC[C@]3(C)C(=CC[C@@H]4[C@@]5(C)CC[C@H](O)C(C)(C)[C@@H]5CC[C@]43C)[C@H]12` [URSOLIC ACID] yielded a CC50 at 96 h in [5] of 15.4 µM. The “Ratio CC50/IC50” value in series [6] was 1. In series [7], the CC50 at 144 h turned out to be 21.9 µM. Also, the IC50 in series [3] is 14.4 µM. Also, the inhibition at 2.7 µM in series [8] is 22%.

With `C=C(C)[C@@H]1CC[C@]2(C(=O)O)CC[C@]3(C)[C@H](CC[C@@H]4[C@@]5(C)CC[C@H](OC(=O)/C=C\c6ccc(O)c(OC)c6)C(C)(C)[C@@H]5CC[C@]43C)[C@@H]12`, it took 22.2 µM to reach half-maximal cytotoxicity in series [5] (CC50 at 96 h). For the same compound, the EC50 in [9] came out at 6.2 µM; in series [10], 15.7 µM; in series [11], 5.4 µM; in [12], 5.2 µM; in [13], 7.4 µM; in [14] it was 3.8 µM. Besides, the Activity entry in series [2] is “Toxic”. In addition, the “Ratio CC50/IC50” value in series [6] is listed as 2. The CC50 at 144 h in series [7] is less than 1.6 µM. For the same compound, half-maximal inhibition in [3] (IC50) was put at 11.1 µM.

On to `CCCc1cc(=O)oc2c3c(c4c(c12)OC(C)(C)C=C4)O[C@H](C)[C@@H](C)[C@@H]3O` [CALANOLIDE A], for which the Activity result in series [1] and in [4] was “Non-toxic” in each case. Moreover, in series [2], the EC50 was determined as 0.31 µM. Besides, it took 0.07 µM to reach half-maximal inhibition in series [3] (IC50).

As to `Nc1ccn([C@@H]2CS[C@H](CO)O2)c(=O)n1` [LAMIVUDINE], the Activity result in series [1] and in series [4] was “Non-toxic” each time. The EC50 in series [2] amounted to 0.36 µM.

Regarding `C=C(C)[C@@H]1CC[C@]2(C(=O)O)CC[C@]3(C)[C@H](CC[C@@H]4[C@@]5(C)CC[C@H](OC(=O)/C=C/c6ccc(O)c(OC)c6)C(C)(C)[C@@H]5CC[C@]43C)[C@@H]12`, the CC50 at 96 h in [5] is 13.4 µM. Besides, the EC50 in [9] was 9.5 µM; in [10] it was 8.5 µM; in series [11], 2.5 µM; in [12], 3.2 µM; in series [13] it was 5.4 µM; in series [14] it was 3.8 µM. Further, in series [2], the Activity result was “Toxic”. In addition, in series [6], the “Ratio CC50/IC50” value was found to be 3. Also, the CC50 at 144 h in series [7] was less than 1.6 µM. In series [3], this compound registered an IC50 of 5.1 µM.

With `C=C(C)[C@@H]1CC[C@]2(C(=O)O)CC[C@]3(C)[C@H](CC[C@@H]4[C@@]5(C)CC[C@H](O)C(C)(C)[C@@H]5CC[C@]43C)[C@@H]12` [BETULINIC ACID], the results for the “Ratio CC50/IC50” value in series [15] and in [6] were 3 and 5, respectively. Besides, the CC50 at 96 h in series [5] amounted to 16.7 µM. Moreover, the EC50 was 28.7 µM in series [9]; 40.6 µM in [10]; 35.7 µM in series [11]; 2 µM in series [2]; 27.4 µM in series [12]; 43.9 µM in [13]. In addition, the EC50 in [14] is 1.3 µM. In series [7], this compound had a CC50 at 144 h of 5.9 µM. This compound returned an IC50 in series [3] of 3.1 µM.

As for `C=C(C)[C@@H]1CC[C@]2(C(=O)O)CC[C@]3(C)[C@H](CC[C@@H]4[C@@]5(C)CC[C@H](OC(=O)/C=C\c6ccc(O)cc6)C(C)(C)[C@@H]5CC[C@]43C)[C@@H]12`, half-maximal cytotoxicity in [5] (CC50 at 96 h) was put at 15.9 µM. Moreover, the EC50 in [9] worked out at 6.8 µM; in series [10] it was 11 µM; in [11], 4.3 µM; in [12], 3.2 µM; in [13] it was 6 µM; in series [14] it was 3.8 µM. The Activity entry in series [2] was “Toxic”. For the same compound, in series [6], the “Ratio CC50/IC50” value amounted to 2. This compound also showed a CC50 at 144 h in series [7] of less than 1.7 µM. Further, the IC50 in series [3] is 8 µM.

As for `C=C(C)[C@@H]1CC[C@]2(C(=O)O)CC[C@]3(C)[C@H](CC[C@@H]4[C@@]5(C)CC[C@H](OC(=O)/C=C/c6ccc(O)cc6)C(C)(C)[C@@H]5CC[C@]43C)[C@@H]12`, the midpoint of cytotoxicity in [5], the CC50 at 96 h, lay at 14.3 µM. For the same compound, the EC50 in series [9] was found to be 5.3 µM; in [10], 12.1 µM; in series [11], 5.5 µM; in series [12], 5.7 µM; in series [13], 6.6 µM; in series [14] it was 4.2 µM. The Activity entry in [2] was “Toxic”. Also, the “Ratio CC50/IC50” value in series [6] is 3. In series [7], this compound registered a CC50 at 144 h of less than 1.7 µM. Half-maximal inhibition in series [3] (IC50) required 5.6 µM.
